Structures can show the parent of a compound that is named as a salt. One block for each molecule: values may come before it.
Tests used:
Type in all cases: functional
[1] = Competitive inhibition of Cu2-amyloid beta (1 to 20) complex-induced DTBC oxidation by spectrophotometry
In short: (§1)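 Cu(II)–Aβ complex formed just before assay by mixing stoichiometric Cu(II) and peptide at μM level in the reaction solution. Several concentrations of DTBC or THB substrate are incubated with a constant Cu(II)–Aβ concentration in 0.1 M HEPES, pH 7.4, 25 °C. Ki is obtained from Lineweaver–Burk analysis assuming competitive inhibition.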

[2] = Competitive inhibition of Cu2-amyloid beta (1 to 16) complex-induced DTBC oxidation by spectrophotometry; in short: as §1
[3] = Competitive inhibition of Cu2-amyloid beta (1 to 20) complex-induced THB oxidation by spectrophotometry; in short: as §1
[4] = Inhibition of Cu2-amyloid beta (1 to 16) complex-induced THB oxidation by spectrophotometry; in short: as §1
[5] = Inhibition of Cu2-amyloid beta (1 to 16) complex-induced DTBC oxidation by spectrophotometry; in short: as §1
[6] = Inhibition of Cu2-amyloid beta (1 to 20) complex-induced dopamine oxidation by spectrophotometry
In short: (§2)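 Cu(II)–Aβ prepared fresh from stoichiometric Cu(II) and peptide at μM level. Dopamine oxidation (1.0 mM for inhibition plots; varied for Lineweaver–Burk) is catalysed by 2.0 μM Cu–Aβ1-40, 3.0 μM Cu–Aβ1-16, or 3.0 or 17.0 μM Cu–Aβ1-20, in 0.1 M HEPES pH 7.4, 25 °C. Inhibitor is titrated to give IC50. Ki comes from a 1/v vs 1/[dopamine] plot, competitive model.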

[7] = Inhibition of Cu2-amyloid beta (1 to 16) complex-induced dopamine oxidation by spectrophotometry; in short: as §2
[8] = Competitive inhibition of full-length Cu2-amyloid beta (1 to 40) complex-induced dopamine oxidation by Lineweaver-Burk plot analysis; in short: as §2
[9] = Inhibition of Cu2-amyloid beta (1 to 40) complex-induced dopamine oxidation by spectrophotometry; in short: as §2

Ki [1]: 0.2 mM
Ki [2]: 0.13 mM
Compound: Cc1ncc(COP(=O)(O)O)c(C=O)c1O [PYRIDOXAL PHOSPHATE ANHYDROUS]

Ki [1]: 1.12 mM
Ki [2]: 0.67 mM
Ki [3]: 2.8 mM
Compound: Cc1ncc(CO)c(C=O)c1O [PYRIDOXAL]

Ki [4]: 8.67 mM
Ki [5]: 5.05 mM
Ki [6]: 8.29 mM
Ki [7]: 5.56 mM
Compound: Cc1ncc(CO)c(CO)c1O [PYRIDOXINE HYDROCHLORIDE]

Ki [8]: 1.42 mM
IC50 [9]: 7 mM
IC50 [6]: 7 mM
Ki [6]: 1.4 mM
IC50 [7]: 7 mM
Compound: Cc1ncc(CO)c(CN)c1O [PYRIDOXAMINE]

— ChEMBL document CHEMBL1909634, “Vitamin B6s inhibit oxidative stress caused by Alzheimer's disease-related Cu(II)-β-amyloid complexes-cooperative action of phospho-moiety” (Bioorg Med Chem Lett, 2011)
